Only some compounds are listed: those with a hit (about 9.3% of all), similar ones and a draw of the others.
hDAT+cocaine – changed hDAT dopamine uptake under cocaine IC80, either direction, primary screen, cocaine antagonist project, cell-based, LLC-PK1 hDAT, [14C]-dopamine uptake, MLSMR. Sodium-dependent dopamine transporter (Homo sapiens), Q01959. LLC-PK1 hDAT cells, [14C]-dopamine uptake with cocaine IC80; actives deviate in either direction. B-score at 10 µM. actives 1.3% (n = 110,000);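 active means Z score or B-score, a plate-position-corrected score, falls beyond the plate's 99.7% confidence bounds, in either direction; inactive means both scores lie inside the 99.7% bounds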
PostGolgi ctrl – growth inhibition of yeast control strain, primary screen, counter-screen for post-Golgi transport modulator project | inhibition, % at 10 µM | AID 738, 2007 | actives 5% (n = 98,000) | efflux-deficient yeast background strain, growth absorbance A615, 16 h
E coli WT exp – growth inhibitors of wild-type E. coli, primary screen, strain BW25113, expanded library, OD600 | OD600 absorbance | growth inhibition, % at 100 µM | actives 0.15% (n = 98,000) | AID 710, 2007;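 active means growth inhibition above about 50% at one test dose, limit read from the data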;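 further: growth measured after 20 h incubation at 37 °C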
PostGolgi yeast – phenotypic screen on post-Golgi transport, primary screen. actives 0.9% (n = 98,000). inhibition, % at 10 µM. AID 739, 2007. post-Golgi transport phenotypic cell assay;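 further: yeast cells grown in 1536-well plates; yeast grown about 18 h at 30C before absorbance read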
Ecoli tolC – growth inhibitors of E. coli tolC mutant, primary screen, strain BW25113 ΔtolC::kan, 384-well; OD615; growth inhibition, % at 10 µM (by protocol); actives 2.2% (n = 65,000);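 active means growth inhibition at or above a cutoff equal to the mean over every tested compound plus 3 SD, cut at about 60% in these data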;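 further: growth measured after 20 h incubation at 37 °C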
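Signal: optical density read at 615 nm; Assay system: E. coli ΔtolC::kan strain BW25113; Times: 20 h incubation with compound, 37 °C; Dosing: 10 µM final, single dose.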
D1 mod – D1 CRE-luciferase signal change, two-sided – cell-based, HEK293 D1, dopamine EC30, D1 allosteric modulator project, primary screen. dopamine EC30 potentiation; actives deviate in either direction. B-score at 10 µM. actives 5.9% (n = 58,000). AID 641, 2007;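 active means luminescence count or its row- and column-corrected plate score outside the 99.7% band of the plate's sample wells, on either side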
Target sequence (P21728 whole entry, looked up): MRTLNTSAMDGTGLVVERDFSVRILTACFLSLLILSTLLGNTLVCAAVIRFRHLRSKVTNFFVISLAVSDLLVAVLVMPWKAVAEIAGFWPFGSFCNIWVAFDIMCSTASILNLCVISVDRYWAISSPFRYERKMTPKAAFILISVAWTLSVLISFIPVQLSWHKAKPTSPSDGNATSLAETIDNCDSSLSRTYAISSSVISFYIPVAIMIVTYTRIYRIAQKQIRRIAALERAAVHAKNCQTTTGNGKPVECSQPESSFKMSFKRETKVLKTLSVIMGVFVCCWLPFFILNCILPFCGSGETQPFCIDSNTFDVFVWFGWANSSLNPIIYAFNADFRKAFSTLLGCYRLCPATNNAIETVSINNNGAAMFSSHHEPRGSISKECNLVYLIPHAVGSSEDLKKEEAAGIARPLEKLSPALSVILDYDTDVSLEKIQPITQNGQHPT
Of the large screens only hits and unclear results are named; the others gave an inactive call. Unless noted, no stated cut-off is given here; in the data, active means inhibition above about 30%; inactive means the rest.

CCn1c(=O)cc(SCC(=O)NCCCN2CCN(c3ccc(F)cc3)CC2)c2ccccc21	D1 mod -3.7
c1ccc(CCNc2nc3ccccc3s2)cc1	none (no result: Ecoli tolC, D1 mod)
CC(=O)n1c2ccccc2c2c(C#N)c(N3CCCCC3)sc21	none (no result: hDAT+cocaine, PostGolgi ctrl, E coli WT exp, PostGolgi yeast)
O=C(CSc1nc(Cc2ccccc2)nc2ccccc12)Nc1nc2c(s1)CCCC2	PostGolgi ctrl 40 (no result: Ecoli tolC, D1 mod)
COc1cc2nc(N(C)C)nc(N)c2cc1OC	D1 mod -4.6
CCCCOc1cccc(NC(=O)CSc2nccn2C)c1	hDAT+cocaine 2.7
Cn1c(=O)cc(SCC(=O)NCCCN2CCN(c3ccccc3F)CC2)c2ccccc21	none
COc1ccc2c(c1OC)C(=O)N(c1cccc(C(F)(F)F)c1)C2	D1 mod -2.7
C=CCn1c(-c2ccc(S(=O)(=O)N3CCOCC3)cc2)csc1=Nc1ccccc1	none (no result: Ecoli tolC, D1 mod)
O=C(c1cnc(N2CCN(c3ncccn3)CC2)c2ccccc12)N1CCN(c2ncccn2)CC1	none
CC(=O)Nc1cccc(NS(=O)(=O)Cc2ccc(Cl)cc2)c1	none
COc1ccc(C2CC(c3ccccc3)Nc3nc(N)nn32)cc1 (configuration not stated)	hDAT+cocaine 2.5 (no result: D1 mod)
COc1ccc(O)c(C(=O)CC(=O)c2ccccc2)c1	PostGolgi ctrl 33
CSc1nc2cc(Oc3cccc(Cl)c3Cl)c(Cl)cc2[nH]1	none (no result: PostGolgi ctrl, E coli WT exp, PostGolgi yeast, Ecoli tolC, D1 mod)
COc1ccccc1C(=O)N(Cc1nc(-c2ccc(Cl)cc2)no1)C(C)C	PostGolgi ctrl 32.4
CCn1c(SCC(=O)OC2CCCCC2)nc2ccccc2c1=O	Ecoli tolC 71.6
Cc1cc(NC(=O)CN2C(=O)NC(Cc3ccccc3)C2=O)no1 (configuration not stated)	none (no result: Ecoli tolC, D1 mod)
C=CCn1c(C)cc(C(=O)CSc2nc3ccccc3[nH]2)c1C	none (no result: Ecoli tolC, D1 mod)
C=C(C)Cn1c(N2CC(C)CC(C)C2)nc2c1c(=O)[nH]c(=O)n2C (configuration not stated)	D1 mod 6.96 (no result: PostGolgi ctrl, E coli WT exp, PostGolgi yeast)
CC(C)c1nc(SCC(=O)Nc2nc3c(s2)CCCC3)c2ccccc2n1	PostGolgi ctrl 39 (no result: Ecoli tolC, D1 mod)
COc1ccc2nc(-c3ccccc3)[nH]c2c1	D1 mod -5.3
Cc1nnc(NC(=O)c2cccc(Br)c2)s1	none (no result: Ecoli tolC, D1 mod)
Cc1nc(N2CCN(Cc3nc4ccccc4[nH]3)CC2)c2oc3ccccc3c2n1	hDAT+cocaine 2.51 (no result: D1 mod)
CCC/C(O)=N\S(=O)(=O)c1ccc(N=NN(C)C)cc1	none (no result: PostGolgi ctrl, E coli WT exp, PostGolgi yeast, Ecoli tolC, D1 mod)
O=C(c1ccc(Cl)cc1)N1CCCCC(Sc2nnc(-c3ccc4c(c3)OCO4)o2)C1=O (configuration not stated)	D1 mod -10 (no result: hDAT+cocaine)
Cc1ccc(-c2cc(C(=O)N3CCCC3)no2)cc1	D1 mod -5.16
Fc1ccc(Br)cc1C1C=C(c2ccc(Br)s2)Nc2ncnn21 (configuration not stated)	Ecoli tolC 69
COc1cccc(C2C(C(=O)c3sc(C)nc3C)=C(O)C(=O)N2CCN(C)C)c1OC (configuration not stated)	none (no result: hDAT+cocaine, PostGolgi ctrl, E coli WT exp, PostGolgi yeast, D1 mod)
COC(=O)c1c(C)oc2ccc(OC(=O)c3cccs3)cc12	Ecoli tolC 84 (no result: D1 mod)
CCN1CCN(C(c2cccs2)C(C)NC(=O)c2cccnc2)CC1 (configuration not stated)	D1 mod -4.38
Cc1cc(O)c(-c2cc(C(=O)NCc3ccc4c(c3)OCO4)[nH]n2)cc1C	none
CCOC(=O)c1sc2c(c1C)C(c1cccs1)C1=C(CCCC1=O)N2 (configuration not stated)	Ecoli tolC 80
Cc1nn(CCC#N)c(NC(=O)c2ccc(Cl)cc2Cl)c1P(=O)(Nc1ccc([N+](=O)[O-])cc1)N1CCOCC1 (configuration not stated)	hDAT+cocaine -6.5 (no result: Ecoli tolC, D1 mod)
S=c1[nH]nc(C23CC4CC(CC(C4)C2)C3)n1Cc1ccco1	PostGolgi ctrl 44.9
O=C(c1ccc(COc2ccccc2Cl)o1)N1CCCC1	none (no result: Ecoli tolC, D1 mod)
CCOC(=O)c1ccc(NS(=O)(=O)CC)cc1	none
CC(=O)c1coc2ccc(OCCN3CCCCC3)cc12	none
C#Cc1ccc([C@H]2C=C(C(=O)O)O[C@@H](OCCCCO)C2)cc1	none (no result: PostGolgi ctrl, E coli WT exp, PostGolgi yeast, Ecoli tolC, D1 mod)
CCOc1ccc(-c2nnc3sc(COc4ccc(C)cc4)nn23)cc1	none
Cc1ccc(C(=O)N(Cc2nc(-c3ccc(C)cc3)no2)C(C)C)cc1	none
Cc1ccc(C)c(N2CCN(C(=O)c3ccccc3Br)CC2)c1	Ecoli tolC 69
CN1CCN(S(=O)(=O)c2ccc(-c3ccc(Cl)cc3)cc2)CC1	D1 mod -4.9
CC(=O)c1ccc(NC(=O)c2ccn[nH]2)cc1	D1 mod -2.2
CC(C)(C)Nc1nc(NN)nc(NC(C)(C)C)n1	none (no result: Ecoli tolC, D1 mod)
c1ccc(OCCn2cnc3ccccc32)cc1	PostGolgi ctrl 34
CC(Cc1ccccc1)C(=O)N(C)Cc1cccnc1 (configuration not stated)	none (no result: PostGolgi ctrl, E coli WT exp, PostGolgi yeast, Ecoli tolC, D1 mod)
N/C(=N\OC(=O)CCC1CCCCC1)c1cccnc1	PostGolgi ctrl 33 (no result: Ecoli tolC, D1 mod)
Cc1ccc(Nc2nc(N)nc(CSCCO)n2)cc1	none (no result: Ecoli tolC, D1 mod)
CCc1ccc(-c2cn(-c3nc(C)cc(C)n3)c(=N)o2)cc1	none
CCOc1cccc(OCCCNCCCOC)c1	none
Cn1c(=O)c2c(nc(N3CCNCC3)n2Cc2cccc3ccccc23)n(C)c1=O	none
Cc1ccc(OCC(=O)Nc2ccccc2-c2ccccc2)cc1	PostGolgi ctrl 46 (no result: Ecoli tolC, D1 mod)
O=C(O)c1cccc(-n2cccc2/C=N/O)c1	none
c1nc(N2CCOCC2)c2c3c(sc2n1)CCCC3	none
COc1cc(C2NC(C(=O)O)CS2)ccc1OCc1ccccc1C#N (configuration not stated)	D1 mod -2.8
CCn1c(COc2ccc(C)cc2)nnc1SCc1ccc(C#N)cc1	hDAT+cocaine 3 (no result: Ecoli tolC, D1 mod)
Cn1c(C(=O)NCCN2CCN(Cc3ccccc3)CC2)cc2c(=O)n(C)c3ccccc3c21	hDAT+cocaine 3.16 (no result: PostGolgi ctrl, E coli WT exp, PostGolgi yeast)
Clc1ccc(OCCn2c(-c3ccco3)nc3ccccc32)cc1	PostGolgi ctrl 53 (no result: Ecoli tolC, D1 mod)
COc1ccc(-c2cc(C(=O)N3CCN(Cc4ccccc4)CC3)no2)cc1OC	none
Cc1ccc(Cn2nnc3c(=O)[nH]c(C4CCCN(S(=O)(=O)c5ccccc5)C4)nc32)cc1 (configuration not stated)	none (no result: Ecoli tolC, D1 mod)
CCOc1ccccc1N1CCN(c2nc3ccccc3nc2C(C#N)C(=O)OC)CC1 (configuration not stated)	D1 mod -4.3
COc1cccc(C2CC(c3ccc(F)cc3)Nc3nc(N)nn32)c1 (configuration not stated)	none
Cc1ccc(-c2cc(-c3ccccc3[N+](=O)[O-])[nH]n2)c(O)c1	PostGolgi ctrl 41.0 (no result: hDAT+cocaine, Ecoli tolC, D1 mod)
CCCOC(=O)Cc1n[nH]c(=O)[nH]c1=O	hDAT+cocaine -2.21 (no result: D1 mod)

High-throughput results deposited in PubChem BioAssay by several laboratories.
